The test system of one data set is HCoV-OC43. Briefly: anti-coronavirus CPE inhibition assay. Format: cell-based. Conditions: read-out: EC50 HCoV-OC43 (CPE inhibition). Summed up: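 HCT-8 cells (DMEM, 10% heat-inactivated FBS) seeded at 2 × 10^4/well for 24 h. Infected with HCoV-OC43 strain VR-1558 at MOI 0.1 in 2% FBS medium; two-fold serial dilutions of test compound (0.195–50 μM) added 1 h post-infection. Incubated 5 days at 33 °C, then MTS 3 h at 37 °C, A490. Means ± SD, three independent experiments.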

Data set [1] deals with T1, SARS-CoV-2 RdRp (Severe acute respiratory syndrome coronavirus 2, UniProt P0DTD1). Conditions: for inhibition ratio against SARS-CoV-2 RdRp: 10 μM, library screen; for TI (CC50/EC50): CC50 HEK293T / RdRp EC50.
A short description of data set [2]: cell toxicity assay, CCK-8 kit. Format: cell-based. The following applies: human, HEK293T cells. In short, it runs like this: (§1)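 HEK293T cells (DMEM, 10% FBS) seeded one day before treatment. Test compound added in […] for 24 h. CCK-8 (WST-8) reagent then added for 60 min at 37 °C, 5% CO2, and A450 read. CC50 derived from viability relative to DMSO-treated cells.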

Data set [3] has as its target SARS-CoV-2 RdRp in the presence of nsp14 and nsp10 (Severe acute respiratory syndrome coronavirus 2, UniProt P0DTD1). The data set can be described thus: cell-based CoV-RdRp-Gluc system with nsp10/nsp14 proofreading function. Conditions: EC50 with nsp14/nsp10 over EC50 without.
Data set [4] in a line: toxicity after incubation for 5 days in HCT-8 cells. Format: cell-based. Conditions: human, HCT-8 cells.
The subject of another data set is HCoV-NL63. Briefly: anti-coronavirus CPE inhibition assay. Format: cell-based. Conditions: read-out: EC50 HCoV-NL63 (CPE inhibition); LLC-MK2, MOI 0.01, 5 days, MTS. In short, it runs like this: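 LLC-MK2 cells (DMEM, 10% heat-inactivated FBS) seeded at 2 × 10^4/well for 24 h. Infected with HCoV-NL63 strain Amsterdam I at MOI 0.01 in 2% FBS medium; test compound in two-fold dilutions (0.195–50 μM) given 1 h post-infection. Incubated 5 days at 33 °C; MTS 3 h at 37 °C, A490. Means ± SD, three independent experiments.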

In another data set the test system is LLC-MK2 cells. The data set can be described thus: toxicity after incubation for 5 days in LLC-MK2 cells. Conditions: read-out: Toxicity CC50 LLC-MK2. Format: cell-based.
In another data set the test system is HEK293T cells. Briefly: cell toxicity assay, CCK-8 kit. Type of data set: cell-based. Conditions: HEK293T, 24 h, CCK-8. In short, it runs like this:
as §1

Another data set has as its system HCT-8 cells. Briefly: toxicity after incubation for 5 days in HCT-8 cells. Conditions: read-out: Toxicity CC50 HCT-8; incubation for 5 days. Format: cell-based.
For data set [5], the target named is T1, SARS-CoV-2 RdRp. The data set can be described thus: Bio layer interferometry binding assay. The following applies: data not shown.
Data set [6] concerns the target T1, SARS-CoV-2 RdRp. Briefly: CoV-Gluc plus- and minus-strand RNA by real-time qRT-PCR. Type of data set: cell-based. The following applies: HEK293T, 2 μM or 10 μM, 24 h.
Where [7] appears, read: Betacoronavirus 1, OC43, HCT-8, 120 h.

SMILES strings stand for the structures. Several values for one entry are separate records, joined by “and”; a condition that tells them apart may be missing. Equal entries are not always repeated. Where two headings read alike, the source gives them in different places. A value given as a limit tells only on which side of the number the result lay.

Results on five compounds are retold here after PMC8800165 (Antiviral Research, 2022).

Take `Nc1nc(F)nc2c1ncn2[C@@H]1O[C@H](COP(=O)(O)O)[C@@H](O)[C@@H]1O` [Fludarabine Phosphate]: in the data set with HCoV-OC43 (setting [7]), the EC50 stood at 3.11 µM. Further, on SARS-CoV-2 RdRp [1], the “inhibition ratio against SARS-CoV-2 RdRp” value was 89.78% and > 75%; the “TI (CC50/EC50)” value came to 70.15. In [2], the CC50 at 24 h is 65.2 µM. The “Ratio (12 + 14/12)” value in data set [3] is listed as 7.19. The compound also gave a CC50 at 5 days in [4] of 37.5 ± 1.62 µM.
On to `CCC(CC)COC(=O)[C@H](C)N[P@](=O)(OC[C@H]1O[C@@](C#N)(c2ccc3c(N)ncnn23)[C@H](O)[C@@H]1O)Oc1ccccc1` [Remdesivir], for which the “TI (CC50/EC50)” value on SARS-CoV-2 RdRp [1] is given as >93.46. The CC50 at 24 h in [2] was > 100 µM.
Consider `Nc1nc2c(ncn2[C@H]2C[C@H](O)[C@@H](CO)O2)c(=S)[nH]1` [6-Thio-dG, 6-Thio-20-Deoxyguanosine], for which the EC50 in the data set on HCoV-NL63 worked out at 9.53 µM; in the data set on HCoV-OC43 (HCT-8, MOI 0.1, 5 days, MTS), 6.5 µM. In addition, the CC50 with LLC-MK2 cells was 68 ± 7.03 µM; with HEK293T cells, > 100 µM; with HCT-8 cells, 63 ± 3.52 µM. Further, the “inhibition ratio against SARS-CoV-2 RdRp” value at SARS-CoV-2 RdRp [1] is 75.19% and > 75%. In addition, the “Ratio (12 + 14/12)” value in [3] was found to be 8.04.
On to `Nc1ncnc2c1c(I)cn2[C@@H]1O[C@H](CO)[C@@H](O)[C@H]1O` [5-Iodotubercidin], for which the EC50 in the data set on HCoV-NL63 stood at 3.62 µM; in the data set on HCoV-OC43 (HCT-8, MOI 0.1, 5 days, MTS), 1.56 µM. Moreover, the figures for the CC50 with LLC-MK2 cells, in the data set on HEK293T cells and in the data set with HCT-8 cells were 45.6 ± 5.15 µM, 59.5 µM and 46.9 ± 2.37 µM, respectively. Further, the “inhibition ratio against SARS-CoV-2 RdRp” value on SARS-CoV-2 RdRp [1] was 85.69% and > 75%. In addition, the “TI (CC50/EC50)” value at SARS-CoV-2 RdRp [1] is 79.28. In [3], the “Ratio (12 + 14/12)” value was determined as 1.89. At SARS-CoV-2 RdRp [5], the “binding activity upon SARS-CoV-2 RdRp” value is on record as “did not detect the binding activity”. The “levels of plus-strand and minus-strand Gluc RNA” value on SARS-CoV-2 RdRp [6] is “even better than the Remdesivir”.
In the case of `Nc1nc(F)nc2c1ncn2[C@@H]1O[C@H](CO)[C@@H](O)[C@@H]1O` [Fludarabine], in the data set with HCoV-OC43 (setting [7]), the EC50 came to 4.56 µM. For the same compound, at SARS-CoV-2 RdRp [1], the “inhibition ratio against SARS-CoV-2 RdRp” value is 88.71% and > 75%; the “TI (CC50/EC50)” value is recorded as 50.58. Moreover, the CC50 at 24 h in data set [2] was found to be 53.6 µM. Further, in data set [3], the “Ratio (12 + 14/12)” value is 11.53. The compound further registered a CC50 at 5 days in data set [4] of 40.4 ± 8.16 µM.
